According to ChEMBL document CHEMBL1148623, “Synthesis and activity of 1,3,5-triphenylimidazolidine-2,4-diones and 1,3,5-triphenyl-2-thioxoimidazolidin-4-ones: characterization of new CB1 cannabinoid receptor inverse agonists/antagonists” (J Med Chem, 2006):

Tests used:
Cannabinoid receptor 1 [1] = biological target: T1, Cannabinoid receptor 1 (Homo sapiens, UniProt P21554); test: Displacement of [3H]SR141716A from human CB1 receptor expressed in CHO cells at 10 uM; assay type: cell-based
In short: (§1)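 Radioligand competition on membranes from CHO cells stably transfected with human CB1 or CB2. Radioligands at 1 nM: [3H]-SR141716A for hCB1, [3H]-CP-55,940 for hCB2. Compound screened at 10 µM. 40 µg membrane protein; Tris-HCl pH 7.4 buffer with MgCl2, EDTA, 0.5% BSA; 1 h at 30 °C. Filtered on PEI-treated GF/B filters and counted. Nonspecific binding with 10 µM HU-210. Result given as % displacement.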

[2] = biological target: Cannabinoid receptor 2 (Homo sapiens) (UniProt P34972); test: Displacement of [3H]CP-55940 from human CB2 receptor expressed in CHO cells at 10 uM; assay type: cell-based; in short: as §1
[3] = biological target: T2, Fatty-acid amide hydrolase 1 (Rattus norvegicus) (UniProt P97612); test: Inhibition of FAAH in rat brain homogenates at 10 uM; assay type: tissue-based
T2 sequence (whole entry): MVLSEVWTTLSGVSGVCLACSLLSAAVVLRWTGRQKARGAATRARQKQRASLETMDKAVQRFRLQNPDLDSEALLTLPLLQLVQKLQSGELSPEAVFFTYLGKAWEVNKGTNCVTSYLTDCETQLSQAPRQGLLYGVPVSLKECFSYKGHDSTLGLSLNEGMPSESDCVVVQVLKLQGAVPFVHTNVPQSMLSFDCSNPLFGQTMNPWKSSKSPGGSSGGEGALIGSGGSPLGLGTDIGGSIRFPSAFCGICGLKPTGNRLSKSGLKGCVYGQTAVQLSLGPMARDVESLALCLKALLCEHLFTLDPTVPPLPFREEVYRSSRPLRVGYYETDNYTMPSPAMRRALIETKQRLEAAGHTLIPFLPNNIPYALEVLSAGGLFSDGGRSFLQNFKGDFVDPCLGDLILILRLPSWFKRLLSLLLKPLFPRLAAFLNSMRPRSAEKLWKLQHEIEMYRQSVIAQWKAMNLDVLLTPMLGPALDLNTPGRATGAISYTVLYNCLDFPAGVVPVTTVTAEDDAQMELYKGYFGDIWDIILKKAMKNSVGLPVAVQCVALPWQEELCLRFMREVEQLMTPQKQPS
In short: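 FAAH activity in adult rat brain membranes, prepared by homogenization in HEPES pH 7.0 and repeated centrifugation at 36 000 g. Compound at 10 µM incubated with [3H]-anandamide (2 µM final) in Tris-HCl pH 7.6, EDTA, 0.1% BSA for 10 min at 37 °C. Stopped on ice with chloroform/methanol; radioactivity in the aqueous methanol phase counted. Blanks without homogenate.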

Cannabinoid receptor 1 [4] = biological target: T1, Cannabinoid receptor 1
Cannabinoid receptor 1 [5] = biological target: T1, Cannabinoid receptor 1; test: Potency at human CB1 receptor in a [35S]GTP-gamma-S functional assay
Cannabinoid receptor 1 [6] = biological target: Cannabinoid receptor 1 (Rattus norvegicus, UniProt P20272); test: Displacement of [3H]SR141716A from CB1 receptor in rat cerebellum; assay type: tissue-based
In short: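 40 µg protein; Tris-HCl pH 7.4 buffer with 0.5% BSA; 1 h at 30 °C. Compound at varying concentrations; nonspecific binding with 10 µM HU-210. IC50 by nonlinear regression, converted to Ki by Cheng-Prusoff. Mean ± SEM of at least four experiments in duplicate.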

[7] = biological target: Cannabinoid receptor 1 (Rattus norvegicus) (UniProt P20272); test: Potency at rat CB1 receptor in a [35S]GTPgammaS functional assay at 10 uM; conditions: filed as antagonist
In short: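 [35S]-GTPγS binding in rat cerebellum homogenate, 40 µg protein. Buffer: Tris-HCl pH 7.4 with 100 mM NaCl, 0.1% BSA and 20 µM GDP. Compound at 10 µM; 0.05 nM [35S]-GTPγS final; 1 h at 30 °C. Filtered on GF/B and counted. Nonspecific binding with 100 µM Gpp(NH)p. Mean ± SEM of at least three experiments in duplicate.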

Sequence of Cannabinoid receptor 1 (Rattus norvegicus) (P20272 whole entry): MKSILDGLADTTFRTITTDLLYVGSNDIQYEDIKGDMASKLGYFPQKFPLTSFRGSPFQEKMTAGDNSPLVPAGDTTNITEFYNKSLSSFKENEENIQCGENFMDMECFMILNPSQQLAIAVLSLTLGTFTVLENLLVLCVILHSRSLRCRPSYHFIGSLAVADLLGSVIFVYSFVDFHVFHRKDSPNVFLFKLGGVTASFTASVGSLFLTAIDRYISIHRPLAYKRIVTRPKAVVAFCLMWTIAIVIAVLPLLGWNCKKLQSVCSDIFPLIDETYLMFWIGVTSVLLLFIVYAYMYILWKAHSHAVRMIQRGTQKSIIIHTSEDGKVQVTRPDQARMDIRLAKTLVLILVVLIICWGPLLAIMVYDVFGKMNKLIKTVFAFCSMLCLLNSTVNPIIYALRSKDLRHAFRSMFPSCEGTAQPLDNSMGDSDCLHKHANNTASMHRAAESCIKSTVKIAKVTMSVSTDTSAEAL
Sequence of Cannabinoid receptor 1 (Rattus norvegicus, UniProt P20272) (P20272 whole entry): as above
Sequence of Cannabinoid receptor 2 (Homo sapiens) (P34972 whole entry): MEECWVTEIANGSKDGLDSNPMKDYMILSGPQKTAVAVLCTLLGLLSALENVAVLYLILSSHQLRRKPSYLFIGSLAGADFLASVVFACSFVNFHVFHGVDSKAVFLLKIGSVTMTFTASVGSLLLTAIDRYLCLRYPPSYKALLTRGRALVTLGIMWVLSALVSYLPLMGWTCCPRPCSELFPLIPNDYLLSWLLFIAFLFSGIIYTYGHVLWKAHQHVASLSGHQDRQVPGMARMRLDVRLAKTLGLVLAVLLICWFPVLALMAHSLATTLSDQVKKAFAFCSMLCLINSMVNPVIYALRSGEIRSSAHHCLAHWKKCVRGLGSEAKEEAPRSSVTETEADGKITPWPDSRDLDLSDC
T1 sequence (P21554 whole entry): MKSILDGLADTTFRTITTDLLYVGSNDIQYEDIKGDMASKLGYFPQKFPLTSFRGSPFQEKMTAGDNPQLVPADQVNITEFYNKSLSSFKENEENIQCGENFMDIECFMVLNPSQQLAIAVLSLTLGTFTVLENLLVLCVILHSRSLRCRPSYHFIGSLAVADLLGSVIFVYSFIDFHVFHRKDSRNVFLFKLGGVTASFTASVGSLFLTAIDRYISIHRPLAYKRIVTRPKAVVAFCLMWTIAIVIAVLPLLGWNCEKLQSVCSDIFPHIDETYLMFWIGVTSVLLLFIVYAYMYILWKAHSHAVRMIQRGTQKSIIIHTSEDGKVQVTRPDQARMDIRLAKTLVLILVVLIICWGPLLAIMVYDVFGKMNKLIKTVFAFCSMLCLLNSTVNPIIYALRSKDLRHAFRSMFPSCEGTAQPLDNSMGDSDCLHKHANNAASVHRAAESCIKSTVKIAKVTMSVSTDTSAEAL

Compound | Activity (Cannabinoid receptor 1 [1]) [%] | Activity [2] [%] | inhibition [3] [%] | Ki (Cannabinoid receptor 1 [4]) [nM] | EC50 (Cannabinoid receptor 1 [5]) [nM] | Ki (Cannabinoid receptor 1 [6]) [nM] | Activity [7]
CCCCCC(=O)N1C(=O)C(c2ccccc2)N(c2ccccc2)C1=O (stereo not given) | < 10 | < 10 |  |  |  |  | 
O=C(c1ccccc1)N1C(=O)C(c2ccccc2)N(c2ccccc2)C1=O (stereo not given) | < 10 | < 10 |  |  |  |  | 
O=C1C(c2ccccc2)N(c2cccc(I)c2)C(=S)N1c1cccc(I)c1 (stereo not given) | 81.2 | < 15 | 17.4 | 692 | 461 |  | 
O=C1NC(=O)N(c2ccc(I)cc2)C1c1ccccc1 (stereo not given) | < 20 | < 10 |  |  |  |  | 
COc1ccc(N2C(=O)C(c3ccccc3)N(c3ccc(OC)cc3)C2=O)cc1 (stereo not given) | 57.8 | 31.4 | < 10 | 6460 |  |  | 
CCCCCCC(C)(C)c1cc(O)c2c(c1)OC(C)(C)[C@@H]1CC=C(CO)C[C@@H]21 |  |  |  | 18.6 | 0.6 | 2.75 | 
O=C1NC(=S)N(c2ccccc2)C1c1ccccc1 (stereo not given) | < 10 | < 10 |  |  |  |  | 
O=C1C(c2ccccc2)N(c2ccc(Cl)cc2)C(=S)N1c1ccc(Cl)cc1 (stereo not given) | 93.7 | < 10 | 11.4 | 2160 | 2100 |  | 
O=C1C(c2ccc(Br)cc2)N(c2ccccc2)C(=S)N1c1ccccc1 (stereo not given) | 85.1 | < 10 | 19.1 | 6310 |  |  | 
COc1ccc(N2C(=O)C(c3ccccc3)N(c3ccc(OC)cc3)C2=S)cc1 (stereo not given) | 65.6 | < 20 | < 10 | 7030 |  |  | 
Cc1ccc(N2C(=O)C(c3ccccc3)N(c3ccc(C)cc3)C2=S)cc1 (stereo not given) | 80.1 | < 20 | < 10 | 4970 |  |  | 
O=C1C(c2ccccc2)N(c2cccc(Cl)c2)C(=O)N1c1cccc(Cl)c1 (stereo not given) | 76 | 32.1 | < 10 | 2110 | 936 |  | 
O=C1C(c2ccccc2)N(C2CCCCC2)C(=O)N1C1CCCCC1 (stereo not given) | 25 |  |  |  |  |  | 
COc1ccc(N2C(=O)NC(=O)C2c2ccccc2)cc1 (stereo not given) | < 10 | < 10 |  |  |  |  | 
O=C1C(c2ccccc2)N(c2ccc(Cl)c(Cl)c2)C(=S)N1c1ccc(Cl)c(Cl)c1 (stereo not given) | 78.7 | < 10 | 22.9 | 2000 |  |  | 
O=C1NC(=O)N(c2ccc(Br)cc2)C1c1ccc(Br)cc1 (stereo not given) | < 15 | < 10 |  |  |  |  | 
O=C1NC(=O)N(c2ccc(Cl)cc2)C1c1ccccc1 (stereo not given) | < 15 | < 10 |  |  |  |  | 

Compound | Activity (Cannabinoid receptor 1 [1]) [%] | Activity [2] [%] | inhibition [3] [%] | Ki (Cannabinoid receptor 1 [4]) [nM] | EC50 (Cannabinoid receptor 1 [5]) [nM] | Ki (Cannabinoid receptor 1 [6]) [nM] | Activity [7]
O=C1C(c2ccccc2)N(c2ccccc2)C(=S)N1c1ccccc1 (stereo not given) | 61.7 | < 10 | 11.8 | > 8000 |  |  | 
O=C1NC(=O)N(c2ccc(Cl)cc2)C1c1ccc(Br)cc1 (stereo not given) | < 15 | < 10 |  |  |  |  | 
O=C1C(c2ccccc2)N(c2ccc(Br)cc2)C(=S)N1c1ccc(Br)cc1 (stereo not given) | 100 | < 15 | < 10 | 1450 | 1620 |  | 
O=C1C(c2ccccc2)N(c2ccc(Cl)cc2)C(=O)N1c1ccc(Cl)cc1 (stereo not given) | 101 | 21.6 | < 10 | 353 | 309 | 247 | Antagonist
CCCCCN1C(=O)C(c2ccccc2)N(c2ccccc2)C1=O (stereo not given) | 41.1 | < 10 |  |  |  |  | 
O=C1C(c2ccc(Br)cc2)N(c2ccc(Cl)cc2)C(=O)N1c1ccc(Cl)cc1 (stereo not given) | 79.1 | < 20 | 15.4 | 905 | 1230 | 1740 | Antagonist
O=C1C(c2ccccc2)N(c2ccc(O)cc2)C(=S)N1c1ccc(O)cc1 (stereo not given) | < 20 | < 10 | 31.5 |  |  |  | 
O=C1C(c2ccc(Cl)cc2)N(c2ccc(Cl)cc2)C(=O)N1c1ccc(Cl)cc1 (stereo not given) | 71.6 | 28.1 | < 10 | 1880 | 1110 | 2620 | Antagonist
O=C1NC(=O)N(c2ccc(Br)cc2)C1c1ccccc1 (stereo not given) | 25.2 | < 10 |  |  |  |  | 
O=C1NC(=O)N(c2ccccc2)C1c1ccc(Br)cc1 (stereo not given) | < 15 | < 10 |  |  |  |  | 
O=C1C(c2ccc(Cl)cc2)N(c2ccccc2)C(=O)N1c1ccccc1 (stereo not given) | 60.2 | < 15 | 13.7 | 6660 |  |  | 
O=C1C(c2ccccc2)N(c2ccccc2)C(=O)N1c1ccccc1 (stereo not given) | 57.1 | < 10 | < 10 | 6300 |  |  | 
O=C1C(c2ccc(Br)cc2)N(c2ccccc2)C(=O)N1c1ccccc1 (stereo not given) | 75.4 | < 15 | 14.5 | 4030 |  |  | 
O=C1NC(=O)N(c2ccccc2)C1c1ccccc1 (stereo not given) | < 10 | < 10 |  |  |  |  | 
CCCCCCCN1C(=O)C(c2ccccc2)N(c2ccccc2)C1=O (stereo not given) |  | < 10 |  |  |  |  | 
O=C1C(c2ccc(Cl)cc2)N(c2cccc(Cl)c2)C(=O)N1c1cccc(Cl)c1 (stereo not given) | 67.4 | 24.8 | < 10 | 3310 |  |  | 
O=C1C(c2ccccc2)N(c2ccc(Br)cc2)C(=O)N1c1ccc(Br)cc1 (stereo not given) | 102 | 35.6 | < 10 | 243 | 195 | 311 | Antagonist
